From ChEMBL document CHEMBL1152544, “Inhibitory effect of beta-diketones and their metal complexes on TNF-alpha induced expression of ICAM-1 on human endothelial cells” (Bioorg Med Chem, 2009)
In brackets after ≈: the same amount, converted by molar mass.

Experiments:
[1] = Cytotoxicity against HUVEC assessed as cell viability at 60 ug/mL after 24 hrs by MTT assay; assay type: cell-based; details: human, HUVEC cells; read-out: Activity
Procedure, shortened: (§1)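 Primary HUVEC were exposed for 24 h to compound or vehicle (DMSO alone, 0.25%). Medium was replaced with MTT for the final 4 h. Formazan was then dissolved in DMSO and read at 570 nm. Viability was also checked by trypan blue exclusion.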

[2] = test system: HUVEC; assay: Antiinflammatory activity in HUVEC assessed as inhibition of TNF-alpha-induced cell surface ICAM1 expression at 60 ug/ml preincubated before TNFalpha challenge measured after 16 hrs by ELISA; assay type: functional; details: Homo sapiens
Procedure, shortened: (§2)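 Primary umbilical-cord HUVEC in M-199 with 15% FCS were grown confluent on gelatinized plates. They were pretreated with compound in DMSO, then given TNF-α for 16 h. Cells were fixed in 1% glutaraldehyde (30 min, 4 °C) and blocked in 3% defatted milk (3 h, 37 °C). Detection used anti-ICAM-1 mAb overnight at 4 °C, then peroxidase secondary (3 h, 37 °C). Substrate was o-phenylenediamine in citrate pH 4.5, stopped with 2 N H2SO4, read at A490.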

[3] = test system: HUVEC; assay: Cytotoxicity against HUVEC assessed as cell viability at 6.25 to 200 ug/mL after 24 hrs by MTT assay; assay type: cell-based; details: human; procedure, shortened: as §1
[4] = test system: HUVEC; assay: Cytotoxicity against HUVEC after 24 hrs by MTT assay; assay type: cell-based; details: human
Procedure, shortened: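 Primary endothelial cells isolated from human umbilical cord, grown in M-199 with 15% fetal calf serum, L-glutamine, penicillin, streptomycin, amphotericin and endothelial-cell growth factor, and used after three passages. Cells exposed to vehicle (DMSO 0.25%) or a range of compound concentrations for 24 h. MTT added for the last 4 h, formazan dissolved in DMSO, absorbance read at 570 nm. Trypan blue exclusion also done.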

[5] = test system: HUVEC; assay: Antiinflammatory activity in HUVEC assessed as inhibition of TNF-alpha-induced cell surface ICAM1 expression at 271.4 uM/ml preincubated before TNFalpha challenge measured after 16 hrs by ELISA; assay type: functional; details: Homo sapiens; procedure, shortened: as §2
[6] = test system: HUVEC; assay: Antiinflammatory activity in HUVEC assessed as inhibition of TNF-alpha-induced cell surface ICAM1 expression preincubated before TNFalpha challenge measured after 16 hrs by ELISA; assay type: functional, cell-based; details: Homo sapiens; procedure, shortened: as §2
[7] = test system: HUVEC; assay: Antiinflammatory activity in HUVEC assessed as inhibition of TNF-alpha-induced cell surface ICAM1 expression at 50 uM/ml preincubated before TNFalpha challenge measured after 16 hrs by ELISA; assay type: functional; details: Homo sapiens

| Structure (SMILES) | viability at 24 h, 60 ug/mL [1] [%] | inhibition at 60 µg/mL [2] [%] | Activity [3] | MTD [4] [uM/ml] | inhibition at 271.4 µM [5] [%] | IC50 [6] [µg/mL] | inhibition at 50 µM [7] [%] |
| --- | --- | --- | --- | --- | --- | --- | --- |
| CC1=NN(c2ccccc2)C(=O)C1C(=O)c1ccccc1 (stereo not drawn) | 95.8 | 75 | Non-toxic | 271.4 | 62 | 36.3 (≈ 130 µM) | – |
| CC(=O)C1C(=O)N(c2ccccc2)N=C1c1ccccc1 (stereo not drawn) | 97.9 | 20 | – | – | – | – | – |
| Cc1[nH]n(-c2ccccc2)c(=O)c1C(=O)CC(C)(C)C | 97.1 | 35 | – | – | – | – | – |
| CC1=NN(c2ccccc2)C(=O)C1C(=O)C(C)(C)C (stereo not drawn) | 96.1 | 60 | – | – | – | – | – |
| CC1=NN(c2ccccc2)C(=O)C1C(=O)c1ccco1 (stereo not drawn) | 96.2 | 55 | – | – | – | – | – |
| CC1=NN(c2ccccc2)C(=O)C1C(=O)CCC1CCCC1 (stereo not drawn) | 98.6 | 35 | – | – | – | – | – |
| COc1cc(/C=C/C(=O)CC(=O)/C=C/c2ccc(O)c(OC)c2)ccc1O [CURCUMIN] | – | – | – | 50 | – | – | 90 |
